Data taken from ChEMBL document CHEMBL2401723, “Optimization of the electrophile of chloronitrobenzamide leads active against Trypanosoma brucei” (Bioorg Med Chem Lett, 2013).
In brackets after ≈: the same amount, converted by molar mass.

Tests used:
[1] = tested on: Trypanosoma brucei brucei; test: Antitrypanosomal activity against Trypanosoma brucei brucei assessed as parasite growth inhibition; type: functional, organism-based
HepG2 = test: Cytotoxicity against human HepG2 cells assessed as growth inhibition after 72 hrs by Cell-Titer Glo assay; type: cell-based; details: HepG2, 72 h
In short: (§1)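 Human cell lines (Raji Burkitt's lymphoma, BJ immortalized foreskin fibroblast, HEK293 embryonic kidney, HepG2) exposed 72 h to a 10-point threefold dilution series by pin transfer, lowest final 0.5 nM, final DMSO 0.2%; proliferation run in triplicate, EC50 derived.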

[2] = tested on: Trypanosoma brucei brucei; test: Antitrypanosomal activity against Trypanosoma brucei brucei assessed as parasite growth inhibition after 48 hrs by Cell-Titer Glo assay; type: functional, organism-based
Raji = test: Cytotoxicity against human Raji cells assessed as growth inhibition after 72 hrs by Cell-Titer Glo assay; type: cell-based; in short: as §1
HEK293 = test: Cytotoxicity against HEK293 cells assessed as growth inhibition after 72 hrs by Cell-Titer Glo assay; type: cell-based; details: Homo sapiens, HEK293, 72 h; in short: as §1
[3] = tested on: Trypanosoma brucei gambiense; test: Antitrypanosomal activity against Trypanosoma brucei gambiense STIB930 assessed as parasite growth inhibition after 48 hrs by Cell-Titer Glo assay; type: functional, organism-based; details: STIB930, 48 h
In short: (§2)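 Parasites exposed to a 10-point threefold dilution series added by pin transfer, lowest final concentration 0.5 nM, final DMSO 0.2%; EC50 from the series, mean of two experiments.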

BJ = test: Cytotoxicity against human BJ cells assessed as growth inhibition after 72 hrs by Cell-Titer Glo assay; type: cell-based; in short: as §1
[4] = Permeability of the compound by PAMPA; type: ADME; details: for Papp: read-out: permeability
In short: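 Passive permeability by parallel artificial membrane assay (pION implementation), measured against PBS pH 7.4 sink buffer.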

[5] = Kinetic solubility in PBS buffer at pH 7.4 after 18 hrs by UV-spectroscopic analysis; type: physicochemical; details: for solubility kinetic at 18 h: PBS buffer, pH 7.4, read-out: Kinetic_solubility
[6] = Half life in mouse liver microsomes; type: ADME, Microsome
[7] = Half life in human liver microsomes; type: ADME, Microsome
[8] = tested on: Trypanosoma brucei rhodesiense; test: Antitrypanosomal activity against wild type Trypanosoma brucei rhodesiense STIB900 assessed as parasite growth inhibition after 48 hrs by Cell-Titer Glo assay; type: functional, organism-based; details: STIB900, 48 h; in short: as §2

Row | Structure (SMILES) | EC50 [1] [µM] | EC50 [2] [µM] | EC50 [3] [µM] | Papp [4] [×10⁻⁶ cm/s] | solubility kinetic at 18 h [5] [µM] | half-life [6] [h] | half-life [7] [h] | EC50 [8] [µM] | permeability [4] [×10⁻⁶ cm/s] | Kinetic_solubility ([5]; buffer, pH 7.4, 18 h, BLD = below limit of detection) | EC50 (HepG2) [µM] | EC50 (Raji) [µM] | EC50 (HEK293) [µM] | EC50 (BJ) [µM]
1 | Cc1ccc(-c2nc3ccccc3s2)cc1NC(=O)c1cc([N+](=O)[O-])c(N2CCNCC2)cc1Cl | 0.027 |  |  |  |  |  |  |  |  |  |  |  |  | 
2 | Cc1ccc(-c2nc3ccccc3s2)cc1NC(=O)c1cnccc1Cl |  | 0.058 | 0.058 | 791 | 0.14 (≈ 0.0532 µg/mL) | 0.58 | 3.7 | 0.055 |  |  | > 25 | > 25 | > 25 | > 25
3 | COc1ccc(-c2nc3ccccc3s2)cc1NC(=O)c1cnccc1Cl |  | 0.12 |  | 121 | 0.34 (≈ 0.135 µg/mL) |  |  |  |  |  | > 25 | 13 | > 25 | > 25
4 | O=C(Nc1cc(-c2nc3ccccc3s2)ccc1F)c1cnccc1Cl |  | 0.18 |  | 306 | 0.18 (≈ 0.0691 µg/mL) |  |  |  |  |  | > 25 | > 25 | > 25 | > 25
5 | O=C(Nc1ccc(F)c(-c2nc3ccccc3s2)c1)c1cnccc1Cl |  | 0.12 | 0.038 | 21 | 0.08 (≈ 0.0307 µg/mL) | > 4 | > 4 | 0.018 |  |  | > 25 | > 25 | > 25 | > 25
6 | Cc1ccc(-c2nc3ccccc3o2)cc1NC(=O)c1cnccc1Cl |  | 0.18 | 0.17 | 646 | 0.51 (≈ 0.186 µg/mL) |  |  | 0.12 |  |  | > 25 | > 25 | > 25 | > 25
7 | COc1ccc(-c2nc3ccccc3o2)cc1NC(=O)c1cnccc1Cl |  | 0.2 |  | 391 | 1.68 (≈ 0.638 µg/mL) |  |  |  |  |  | > 25 | > 25 | > 25 | > 25
8 | O=C(Nc1cc(-c2nc3ccccc3o2)ccc1F)c1cnccc1Cl |  | 0.44 |  | 258 | 0.13 (≈ 0.0478 µg/mL) |  |  |  |  |  | > 25 | > 25 | > 25 | > 25
9 | O=C(Nc1ccc(F)c(-c2nc3ccccc3o2)c1)c1cnccc1Cl |  | 0.12 | 0.12 | 305 | 0.67 (≈ 0.246 µg/mL) |  |  | 0.05 |  |  | > 25 | > 25 | > 25 | > 25
10 | O=C(Nc1cccc(-c2nc3ccccc3s2)c1)c1cc([N+](=O)[O-])cnc1Cl |  | 13 |  | 42 | 0.45 (≈ 0.185 µg/mL) |  |  |  |  |  | > 25 | 8.4 | > 25 | > 25
11 | O=C(Nc1ccc(Cl)cc1)c1cc([N+](=O)[O-])ccc1Cl |  | 0.92 |  | 536 | 3 (≈ 0.933 µg/mL) |  |  |  |  |  | > 25 | > 25 | > 25 | > 25

The next lines start with results.

Row | EC50 [1] [µM] | EC50 [2] [µM] | EC50 [3] [µM] | Papp [4] [×10⁻⁶ cm/s] | solubility kinetic at 18 h [5] [µM] | half-life [6] [h] | half-life [7] [h] | EC50 [8] [µM] | permeability [4] [×10⁻⁶ cm/s] | Kinetic_solubility ([5]; buffer, pH 7.4, 18 h, BLD = below limit of detection) | Structure (SMILES) | EC50 (HepG2) [µM] | EC50 (Raji) [µM] | EC50 (HEK293) [µM] | EC50 (BJ) [µM]
12 |  | > 33 |  | 797 | 0.18 (≈ 0.0505 µg/mL) |  |  |  |  |  | C=CC(=O)Nc1cccc(-c2nc3ccccc3s2)c1 | > 25 | > 25 | > 25 | > 25
13 |  | > 33 |  |  | 0.11 (≈ 0.0324 µg/mL) |  |  |  | 1640 |  | C/C=C/C(=O)Nc1cccc(-c2nc3ccccc3s2)c1 | > 25 | > 25 | > 25 | > 25
14 |  | > 33 |  | 987 | 0.42 (≈ 0.124 µg/mL) |  |  |  |  |  | C=C(C)C(=O)Nc1cccc(-c2nc3ccccc3s2)c1 | > 25 | > 25 | > 25 | > 25
15 |  | > 33 |  | 4 | 56 (≈ 18.2 µg/mL) |  |  |  |  |  | O=C(O)/C=C/C(=O)Nc1cccc(-c2nc3ccccc3s2)c1 | > 25 | > 25 | > 25 | > 25
16 |  | > 33 |  |  | 56 (≈ 18.2 µg/mL) |  |  |  | 2080 |  | CN(C)CCC(=O)Nc1cccc(-c2nc3ccccc3s2)c1 | 21 | > 25 | > 25 | > 25
17 |  | 0.12 |  | 660 | 1 (≈ 0.303 µg/mL) |  |  |  |  |  | O=C(CCl)Nc1cccc(-c2nc3ccccc3s2)c1 | 16 | 1.7 | 10 | 8.5
18 |  | 1.2 |  | 769 | 0.83 (≈ 0.263 µg/mL) |  |  |  |  |  | CC(Cl)C(=O)Nc1cccc(-c2nc3ccccc3s2)c1 (stereo not drawn) | > 25 | > 25 | > 25 | > 25
19 |  | > 33 |  | 891 |  |  |  |  |  | BLD | CC(C)(CCl)C(=O)Nc1cccc(-c2nc3ccccc3s2)c1 | > 25 | > 25 | > 25 | > 25
20 |  | 0.3 | 0.061 | 732 | 0.32 (≈ 0.117 µg/mL) |  |  | 0.062 |  |  | O=C(Nc1cccc(-c2nc3ccccc3s2)c1)c1cnccc1Cl | > 25 | 12 | > 25 | > 25
21 |  | 25 |  | 677 | 0.52 (≈ 0.19 µg/mL) |  |  |  |  |  | O=C(Nc1cccc(-c2nc3ccccc3s2)c1)c1cccnc1Cl | > 25 | > 25 | > 25 | > 25
22 |  | 11 |  | 104 | 0.35 (≈ 0.14 µg/mL) |  |  |  |  |  | O=C(Nc1cccc(-c2nc3ccccc3s2)c1)c1ccc(Cl)nc1Cl | > 25 | > 25 | > 25 | > 25
23 |  | 20 |  | 478 | 0.74 (≈ 0.271 µg/mL) |  |  |  |  |  | O=C(Nc1cccc(-c2nc3ccccc3s2)c1)c1ccnc(Cl)c1 | > 25 | > 25 | > 25 | > 25
24 |  | 24 |  | 563 | 0.32 (≈ 0.117 µg/mL) |  |  |  |  |  | O=C(Nc1cccc(-c2nc3ccccc3s2)c1)c1ccncc1Cl | > 25 | > 25 | > 25 | > 25
25 |  | 18 |  | 133 | 0.94 (≈ 0.35 µg/mL) |  |  |  |  |  | O=C(Nc1cccc(-c2nc3ccccc3s2)c1)c1cnc(Cl)s1 | > 25 | > 25 | > 25 | > 25
